# From ChEMBL document CHEMBL6083209, “Pyridazinone-based derivatives as anticancer agents endowed with anti-microbial activity: molecular design, synthesis, and biological investigation” (RSC Med Chem, 2024)
# Activity calls are given as the source filed them. The calls are words filed in the database; no cut-off is given here.
# Key:
# Escherichia coli = assay: Antimicrobial activity against Escherichia coli ATCC 25922 by broth microdilution method
# Candida albicans = assay: Antimicrobial activity against Candida albicans ATCC 10231 by broth microdilution method
# Staphylococcus aureus [1] = assay: Antimicrobial activity against Staphylococcus aureus ATCC 29213 by broth microdilution method
# Staphylococcus aureus [2] = assay: Antimicrobial activity against Staphylococcus aureus; format: functional
# [3] = biological target: Vascular endothelial growth factor receptor 2 (Homo sapiens, UniProt P35968); assay: Inhibition of VEGFR2 (unknown origin)
# A549 = assay: Downregulation of Bcl-2 gene expression in human A549 cells by qRT-PCR analysis; format: functional, cell-based
# Method in brief: (§1)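 A549/ATCC cells treated, total RNA DNase-treated and checked by 260/280 ratio (1.8–2.1). Reverse transcription with oligo-dT and MuLV RT: 25 °C 10 min, 42 °C 1 h, 99 °C 5 min. qPCR of 40 cycles (95 °C 15 s, 55 °C 30 s, 72 °C 30 s) followed by melt curve. Relative expression by the 2−ΔΔCT method, mean ± SEM.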
# [4] = Upregulation of p53 gene expression in human A549 cells assessed as fold increase by qRT-PCR analysis; format: functional
# Method in brief: as §1
# [5] = Upregulation of Bax gene expression in human A549 cells assessed as fold increase by qRT-PCR analysis; format: functional
# Method in brief: as §1
# Chain of Vascular endothelial growth factor receptor 2 (P35968 whole entry): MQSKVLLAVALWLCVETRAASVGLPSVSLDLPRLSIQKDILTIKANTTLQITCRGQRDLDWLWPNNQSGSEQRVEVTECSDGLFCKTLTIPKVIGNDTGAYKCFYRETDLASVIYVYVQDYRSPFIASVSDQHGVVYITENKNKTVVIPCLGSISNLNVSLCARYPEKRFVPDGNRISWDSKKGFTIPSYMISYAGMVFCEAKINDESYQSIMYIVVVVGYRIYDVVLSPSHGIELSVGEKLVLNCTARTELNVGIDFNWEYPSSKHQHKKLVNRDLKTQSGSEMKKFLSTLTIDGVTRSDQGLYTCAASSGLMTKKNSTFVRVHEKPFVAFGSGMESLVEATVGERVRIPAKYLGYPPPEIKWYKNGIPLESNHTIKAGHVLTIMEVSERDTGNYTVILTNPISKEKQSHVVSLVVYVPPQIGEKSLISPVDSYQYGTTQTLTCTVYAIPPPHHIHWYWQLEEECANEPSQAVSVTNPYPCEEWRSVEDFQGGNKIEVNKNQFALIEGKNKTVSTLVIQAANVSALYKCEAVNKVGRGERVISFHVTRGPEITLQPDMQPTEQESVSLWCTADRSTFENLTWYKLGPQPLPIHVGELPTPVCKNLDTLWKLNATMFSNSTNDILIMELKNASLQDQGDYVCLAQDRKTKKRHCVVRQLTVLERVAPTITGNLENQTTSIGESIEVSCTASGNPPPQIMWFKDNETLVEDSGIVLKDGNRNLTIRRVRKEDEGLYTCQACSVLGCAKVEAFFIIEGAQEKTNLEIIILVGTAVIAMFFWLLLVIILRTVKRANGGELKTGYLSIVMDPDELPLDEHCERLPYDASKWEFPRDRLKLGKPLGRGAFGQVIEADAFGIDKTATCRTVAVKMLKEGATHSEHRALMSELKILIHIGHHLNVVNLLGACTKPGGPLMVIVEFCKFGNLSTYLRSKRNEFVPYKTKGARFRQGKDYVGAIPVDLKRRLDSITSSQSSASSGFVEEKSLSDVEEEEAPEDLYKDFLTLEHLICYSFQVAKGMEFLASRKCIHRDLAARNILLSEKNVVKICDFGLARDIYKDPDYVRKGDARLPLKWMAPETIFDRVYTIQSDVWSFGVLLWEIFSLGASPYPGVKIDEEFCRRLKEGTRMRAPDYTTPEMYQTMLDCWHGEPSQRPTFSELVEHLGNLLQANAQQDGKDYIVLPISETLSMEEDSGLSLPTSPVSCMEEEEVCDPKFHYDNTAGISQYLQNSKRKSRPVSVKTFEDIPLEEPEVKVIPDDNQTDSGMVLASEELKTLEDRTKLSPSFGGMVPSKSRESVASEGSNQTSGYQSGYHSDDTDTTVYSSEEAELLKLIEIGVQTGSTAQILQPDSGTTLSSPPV
MIC (Escherichia coli) [µg/mL],MIC (Candida albicans) [µg/mL],MIC (Staphylococcus aureus [1]) [µg/mL],Structure (SMILES),other results
512,32,128,O=c1ccc(-c2ccc(NC(=S)Nc3ccc(Cl)c(Cl)c3)cc2)n[nH]1,
1020,32,128,O=c1ccc(-c2ccc(NC(=S)Nc3cccc(Br)c3)cc2)n[nH]1,
> 1020,64,512,O=c1ccc(-c2ccc(NC(=S)Nc3cccc(F)c3)cc2)n[nH]1,
,,,O=C(Nc1ccc2c(c1)OC(F)(F)O2)Nc1ccc(Cl)c(C(F)(F)F)c1,MIC (Staphylococcus aureus [2]): 0.3 µg/mL
256,64,512,O=c1ccc(-c2ccc(NS(=O)(=O)c3cccc(Br)c3)cc2)n[nH]1,
512,512,128,O=c1ccc(/C=C/c2ccc(NC(=S)Nc3ccc(Cl)c(Cl)c3)cc2)n[nH]1,
1020,256,512,O=c1ccc(-c2ccc(NS(=O)(=O)c3ccc(Cl)c(Cl)c3)cc2)n[nH]1,
512,> 1020,128,O=C(Nc1ccc(-c2ccc(=O)[nH]n2)cc1)Nc1cccc(Br)c1,
256,> 1020,256,O=C(Nc1ccc(F)cc1)Nc1ccc(-c2ccc(=O)[nH]n2)cc1,
,,,N#Cc1ccc(Oc2cccc(NC(=O)Nc3ccc(Cl)c(C(F)(F)F)c3)c2)cc1Cl,MIC (Staphylococcus aureus [2]): 0.5 µg/mL
,,,O=C(Nc1ccc(Cl)c(C(F)(F)F)c1)Nc1ccc(Cl)c(C(F)(F)F)c1,IC50 [3]: 1.13 nM; MIC (Staphylococcus aureus [2]): 0.25 µg/mL
256,512,128,O=C(NC(=S)Nc1ccc(-c2ccc(=O)[nH]n2)cc1)c1cccc(F)c1,
,,,O=C(Nc1ccc(-c2ccc(=O)[nH]n2)cc1)Nc1ccc(Cl)c(C(F)(F)F)c1,IC50 [3]: 1800 nM; MIC (Staphylococcus aureus [2]): > 128 µg/mL
,,,O=C(Nc1ccc(Oc2ccc(=O)[nH]n2)cc1)Nc1ccc(Cl)c(C(F)(F)F)c1,MIC (Staphylococcus aureus [2]): > 128 µg/mL
,,,N#Cc1ccc(Oc2ccc3cccc(NC(=O)Nc4ccc(Cl)c(C(F)(F)F)c4)c3c2)cc1,MIC (Staphylococcus aureus [2]): 1 µg/mL
256,16,128,O=c1ccc(-c2ccc(NC(=S)Nc3cccc(Cl)c3)cc2)n[nH]1,
> 1020,512,> 1020,O=C(NC(=S)Nc1ccc(-c2ccc(=O)[nH]n2)cc1)c1ccc([N+](=O)[O-])cc1,
256,512,128,O=C(NC(=S)Nc1ccc(-c2ccc(=O)[nH]n2)cc1)c1c(Cl)cc(Cl)cc1Cl,
512,512,256,O=C(NC(=S)Nc1ccc(-c2ccc(=O)[nH]n2)cc1)c1ccc(Cl)cc1,
,,,N#Cc1ccc(Oc2cccc(NC(=O)Nc3ccc(Cl)c(C(F)(F)F)c3)c2)c(F)c1,MIC (Staphylococcus aureus [2]): 0.5 µg/mL
128,512,128,O=C(NC(=S)Nc1ccc(-c2ccc(=O)[nH]n2)cc1)c1ccc(Br)cc1,
> 1020,512,> 1020,O=C(NC(=S)Nc1ccc(-c2ccc(=O)[nH]n2)cc1)c1ccc(Cl)c(Cl)c1,
256,512,16,O=C(NC(=S)Nc1ccc(-c2ccc(=O)[nH]n2)cc1)c1cccc(Br)c1,
,,,COc1cccc2c1C(=O)c1c(O)c3c(c(O)c1C2=O)C[C@@](O)(C(=O)CO)C[C@@H]3O[C@H]1C[C@H](N)[C@H](O)[C@H](C)O1 [DOXORUBICIN],Activity (A549): Active; fold change (FC) [4]: 3; fold change (FC) [5]: 3

Structure (SMILES),MIC (Escherichia coli) [µg/mL],MIC (Candida albicans) [µg/mL],MIC (Staphylococcus aureus [1]) [µg/mL],other results
CNC(C)[C@@H]1CC[C@@H](N)[C@@H](O[C@H]2[C@H](O)[C@@H](O[C@H]3OC[C@](C)(O)[C@H](NC)[C@H]3O)[C@H](N)C[C@@H]2N)O1.CN[C@@H]1[C@@H](O)[C@@H](O[C@@H]2[C@@H](O)[C@H](O[C@H]3O[C@H](C(C)N)CC[C@H]3N)[C@@H](N)C[C@H]2N)OC[C@]1(C)O.CN[C@@H]1[C@@H](O)[C@@H](O[C@@H]2[C@@H](O)[C@H](O[C@H]3O[C@H](CN)CC[C@H]3N)[C@@H](N)C[C@H]2N)OC[C@]1(C)O (stereo partly specified),,,0.5,
